Shown are actives, neighbours in structure and some others; about 3.9% of the full set was active somewhere.
FXN GAA850 act: FXN promoter activators, primary screen, cell-based, luciferase luminescence, HEK293 lucGAA850; HEK293 lucGAA850 FXN promoter luciferase reporter, 24 h; percent of 10 µM SAHA response; activation, % at 6 µM; 0.56% of 360,000 active;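 active means activation above the average of all compounds screened plus 3 SD, cutoff fixed separately per campaign, cut at about 7.5% in these data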;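 further: 0% = DMSO wells and 100% = 10 µM SAHA wells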
HIF act: HIF pathway transcriptional activators, primary screen, cell-based, U2OS HRE-luciferase, luminescence. activation, % at 7.5 µM (by protocol). U2OS HRE-luciferase reporter; normalized: DMSO 0%, desferrioxamine 100%. 0.32% of 300,000 active;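 active means mean activation of at least 10% of the iron chelator positive control signal, with at least half of replicates also reaching 10%; inconclusive means mean and replicate majority disagree about reaching 10%; inactive means mean and most replicates under 10%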
SR-BI uptake up: activators of SR-BI mediated DiI-HDL uptake, primary screen, ldlA[mSR-BI] CHO cells, DiI fluorescence; activation, % at 12.5 µM; 0.096% of 320,000 active; 3 h; 100 = double the neutral-control signal;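 active means mean replicate activation of at least 60% and every replicate at or above 60%; inconclusive means mean or all-replicate condition met, but not both; inactive means mean below 60% and not all replicates reaching 60%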;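 further: 0% = median plate neutral-control signal and 100% = twice that signal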
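Material – SR-BI-overexpressing, LDLR-lacking CHO cells · Medium – BSA-supplemented, HEPES-buffered Ham's F12, pH 7.4 · Doses – single concentration · Times – compound with DiI-HDL co-incubation, 3 h at 37 °C · Measured by – bottom-read fluorescence, 550/595 nm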
SR-BI DiI inh: inhibitors of SR-BI mediated HDL lipid uptake, primary screen, ldlA[mSR-BI] cells, fluorescence, single point | Scavenger receptor class B member 1 (Mus musculus), Q61009 | ldlA[mSR-BI] CHO cells, DiI-HDL uptake fluorescence, 3 h | inhibition, % at 12.5 µM | 0.96% of 320,000 active;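 active means mean replicate inhibition of at least 70% and a set share of replicates each scoring 70 or more; inconclusive means meets just one of the two criteria; inactive means fails both criteria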;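 further: 0% = median of neutral control wells and 100% = median of positive control wells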
Target sequence (Q61009 whole entry, looked up): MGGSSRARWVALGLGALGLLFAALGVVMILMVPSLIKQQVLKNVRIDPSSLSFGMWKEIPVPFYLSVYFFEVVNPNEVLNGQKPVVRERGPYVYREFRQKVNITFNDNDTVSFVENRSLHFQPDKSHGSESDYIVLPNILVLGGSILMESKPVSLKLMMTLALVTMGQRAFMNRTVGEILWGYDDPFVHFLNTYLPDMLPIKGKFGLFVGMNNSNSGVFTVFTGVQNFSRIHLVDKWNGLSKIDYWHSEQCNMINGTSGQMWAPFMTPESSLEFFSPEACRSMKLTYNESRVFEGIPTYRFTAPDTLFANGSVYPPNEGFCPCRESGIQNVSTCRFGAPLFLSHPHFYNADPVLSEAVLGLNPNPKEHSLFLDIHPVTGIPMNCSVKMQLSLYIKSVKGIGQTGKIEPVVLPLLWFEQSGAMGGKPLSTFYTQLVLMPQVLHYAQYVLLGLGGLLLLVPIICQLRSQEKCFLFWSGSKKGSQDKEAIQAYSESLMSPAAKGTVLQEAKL
ABCB6 inh MLPCN: ABCB6 transporter inhibitors, primary screen, K562-ABCB6 cells, flow cytometry, MLPCN library. fluorescence ratio to DMSO, % at 10 µM. ATP-binding cassette sub-family B member 6 (Homo sapiens), Q9NP58. AID 602162, 2011. K562-ABCB6 porphyrin accumulation, 1 h; hits give low values. 0.19% of 360,000 active;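 active means fluorescence ratio to DMSO below 75%, the collection mean minus 3 SD; inconclusive means too few cells collected in the well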;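 further: signal is porphyrin accumulated inside mitochondria; 100% equals median channel fluorescence of DMSO control wells; lower ratio means ABCB6 inhibition with less porphyrin fluorescence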
AHR act: AHR activators, primary screen, cell-based, luminescence, luciferase reporter, human | activation, % at 5 µM | Aryl hydrocarbon receptor (Homo sapiens), P35869 | 2.5% of 320,000 active | AHR-responsive luciferase reporter cells; in the data active means activation above about 47%;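 further: 0% = vehicle wells and 100% = reference agonist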
AHR act confirm: AHR activators, confirmation, cell-based, luminescence, luciferase reporter, human; shares compounds with AHR act; human cells, AHR-responsive luciferase reporter; 87% of 2,300 active; activation, % at 9 µM; in the data active means activation above about 49%;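 further: HepG2 hepatoma cells carrying a DRE-driven firefly luciferase reporter; 0% = vehicle wells and 100% = reference agonist wells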
PXR act counter: human PXR activators, counter-screen for AHR activator project, cell-based, luciferase luminescence; shares compounds with AHR act; cell-based PXR reporter; activation, % at 11.6 µM; 88% of 2,300 active; in the data active means activation above about 11%;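 further: human hepatoma DPX-2 cells expressing full-length human PXR; 0% = DMSO and 100% = reference agonist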
The depositor's hits bear a star; ? = inconclusive; nt = not tested or not shown.

SMILES	FXN GAA850 act	HIF act	SR-BI uptake up	SR-BI DiI inh	ABCB6 inh MLPCN	AHR act	AHR act confirm	PXR act counter
COc1cccc(Nc2nc(C(N)c3ccccc3)cs2)n1 (centres undefined)	-3	nt	nt	nt	95	nt	nt	nt
S=c1[nH]nc(-c2cc3c(s2)-c2ccccc2CC3)o1	1	2	3	-3	98	93*	116*	23*
CCCC(=O)NC(c1ccco1)c1cc(Cl)c2cccnc2c1O (centres undefined)	-5	0	15	-15	102	8	nt	nt
COc1ccc(NC(=S)NC2CCCCCC2)c(OC)c1	0	1	18	-18	97	2	nt	nt
Cc1nc(N)sc1-c1csc(Nc2ccccc2)n1	2	-2	-35	35	84	81*	147*	20*
O=C(C[n+]1cc(Br)cc2ccccc21)c1ccc(Br)cc1	1	2	0	0	138	101*	112*	30*
Cc1ccc(-n2c(=O)[nH]cc(C(=O)Nc3ccc4c(c3)OCO4)c2=O)cc1C	-1	0	24	-24	102	88*	68*	nt
O=C(NCc1ccc(F)cc1)Nc1ccc(Cl)cc1	6	3	nt	nt	98	4	nt	nt
O=[N+]([O-])c1cc2c(cc1/C=N/Nc1nc(N3CCCC3)nc(N3CCCC3)n1)OCO2	3	0	-45	45	90	13	nt	nt
CCCCCCC(=O)Oc1cccc(N2C(=O)C3CCCCC3C2=O)c1 (centres undefined)	1	0	17	-17	103	8	nt	nt
O=C(Nc1ccc(Cl)cc1)c1ccc(Br)cc1F	1	2	-24	24	103	97*	130*	65*
Cc1ccc(C(=O)N=c2sccn2C)cc1C	4	3	2	-2	92	194*	136*	41*
CC(=O)Nc1cc(-c2ccc(Cl)cc2)[nH]n1	3	5	5	-5	98	95*	160*	nt
O=C(Nc1cccc(Cl)c1)c1ccc(=O)[nH]n1	-1	-13	-6	6	106	148*	104*	nt
COc1ccc(NC(=S)N2CCC(NC(=O)c3ccc(F)cc3)CC2)cc1	0	0	7	-7	98	0	nt	nt
COC(=O)c1c(C)[nH]c(C(=O)C(C)OC(=O)C2CC(=O)N(CCc3ccccc3)C2)c1C (centres undefined)	1	nt	-45	45	96	10	nt	nt
CCN(CC)S(=O)(=O)c1cc(C(=O)N=c2sccn2C)ccc1OC	0	0	11	-11	84	100*	87*	125*
Cn1c(=O)c2c(nc(CN3CCC(Cc4ccccc4)CC3)n2CCN2CCOCC2)n(C)c1=O	7	nt	22	-22	98	nt	nt	nt
Cc1cccc2c1ncc1c(=O)n(-c3ccccc3)[nH]c12	4	3	-21	21	94	136*	129*	32*
Cc1cccc2nc(C(=O)Nc3cc(Cl)ccc3-n3cncn3)cn12	5	nt	-3	3	89	88*	88*	30*
c1ccc(-c2ccc(-c3csnn3)cc2)cc1	1	3	-23	23	104	86*	96*	17*
Cc1c(C(=O)Nc2c(F)cccc2F)sc2ncn(CC(=O)N3CCCCC3)c(=O)c12	4	0	-12	12	99	0	nt	nt
Fc1ccc(-c2nc3nc4ccccc4nc3n2Cc2ccco2)cc1	2	1	-16	16	90	38	nt	nt
NNc1nc2ccc(Cl)cc2s1	2	2	44	-44	97	115*	106*	22*
CCCc1cc(=O)oc2cc(C)cc(OCC(=O)NCc3ccccn3)c12	0	0	-16	16	102	17	nt	nt
SMILES	FXN GAA850 act	HIF act	SR-BI uptake up	SR-BI DiI inh	ABCB6 inh MLPCN	AHR act	AHR act confirm	PXR act counter
O=C(NN=C1CCCCC1)c1cc(-c2ccccc2)n[nH]1	1	0	11	-11	99	121*	44	17*
CCOc1ccc(S(=O)(=O)N(CC)CC(=O)NCc2ccco2)cc1C	2	-1	nt	nt	93	0	nt	nt
CN(Cc1c(C(=O)N/N=C/c2ccccc2F)nnn1-c1nonc1N)c1ccccc1	-1	0	3	-3	100	4	nt	nt
COc1ccccc1NC(=O)Cn1cnc2sc(C(=O)Nc3cc(OC)c(OC)c(OC)c3)c(C)c2c1=O	-1	1	-54	54	93	17	nt	nt
O=C(Nc1ccc2c(c1)OCO2)c1ccccc1	3	-23	8	-8	101	101*	52*	24*
COc1cc2oc(=O)cc(-c3cccc(-c4ccc(C(F)(F)F)cc4)c3)c2c(OC)c1OC	2	nt	-13	13	94	nt	nt	nt
Cc1ccc(S(=O)(=O)N2CCN(S(=O)(=O)N3CCC(C)CC3)CC2)c(C)c1	0	0	3	-3	98	-1	nt	nt
c1ccc2c(c1)CCN(c1nc3ccccc3n3cnnc13)C2	6	1	-11	11	97	86*	66*	19*
Cc1ccc(NC(=S)Nc2cc(-c3ccccc3)[nH]n2)cc1Cl	3	nt	-48	48	100	94*	103*	37*
COc1ccccc1/C=C/C(=O)N1CCCC1	0	2	-22	22	104	84*	102*	17*
CCOc1ccccc1C(=O)OC(C)C(=O)Nc1ccc(S(=O)(=O)N2CCCC2)cc1 (centres undefined)	1	nt	-42	42	99	-2	nt	nt
O=C(Nc1nc2c(s1)CCc1ccccc1-2)c1cccs1	2	2	-70	?	103	85*	158*	20*
C/C(=N\NC(=S)Nc1cccc(C)c1)c1ccccc1	3	-28	-21	21	100	84*	111*	42*
N#C/C(=C\c1ccc(N2CCCCC2)o1)C(=O)Nc1cccc(Br)c1	7	4	-99	99*	617	100*	72*	13*
Cc1cc(C(F)(F)F)n2ncc(-c3ccc(F)cc3)c2n1	0	-5	-2	2	94	88*	120*	23*
Sc1oc(-c2ccccc2)cc1C=Nc1ccccc1	3	1	-7	7	104	79*	39	20*
COc1ccc(NC(=O)c2ccc(Cl)nc2)cc1S(=O)(=O)N1CCOCC1	0	nt	-53	53	94	92*	102*	21*
CCOC(=O)Cc1cc(-c2ccc(OC)cc2)nc2ccc3ccccc3c12	5	1	-49	49	90	129*	108*	16*

High-throughput results: PubChem BioAssay, several laboratories
